Source: publication PMC11564280 (Clinical Drug Investigation, 2024)
Entries after “also recorded” stand apart in the source; their conditions may differ. Read-outs that look alike come from different tables or passages of the source.

How the values were obtained:
[1] = assay type: in vivo, human
Summary of the method: (§1)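 Healthy males aged 18–50 y, randomized 3:1 to active or placebo (single-blind). Oral suspension given once daily each morning after a ≥10 h fast for 10 days: Japanese cohorts 2.5, 5 or 10 mg, Chinese cohort 5 mg. K2EDTA blood drawn pre-dose and 0.25–12 h post-dose on days 1 and 10, plus 24–336 h. Urine pooled 0–3, 3–6, 6–9, 9–12 and 12–24 h on day 10. Plasma spun 1500g, 4 °C, 10 min; samples stored at −50 to −90 °C.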

[2] = Safety and tolerability, Japanese and Chinese participants together; assay type: in vivo, human
Summary of the method: (§2)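 Safety assessed at every visit in all randomized participants given ≥1 dose of drug or placebo (oral suspension once daily for 10 days, 3:1 randomization). Covered AE and SAE incidence and severity, vital signs, ECGs, laboratory tests and skin rash. Participants resided on site from day −1 to day 12, with visits on days 14, 16, 20 and 24. Rash graded by CTCAE; relatedness judged by the investigator.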

[3] = cited from earlier work; for mean CL/F on the last study day: mainly white and Black/African American participants
[4] = SAD study 5–405 mg; cited from earlier work
[5] = human plasma; cited from earlier work
[6] = Safety and tolerability in healthy Chinese volunteers; assay type: in vivo, human; details: 5 mg once daily for 10 days, n = 6
Summary of the method: as §2

[7] = Safety and tolerability in healthy Japanese volunteers; assay type: in vivo, human; details: for Any AE / Any AE leading to discontinuation / Any SAE / Any possibly related AE / Death / Maculopapular rash: Japanese
Summary of the method: as §2

[8] = Pharmacokinetics, Japanese and Chinese participants together or compared; assay type: in vivo, human
Summary of the method: as §1

[9] = assay type: in vivo, human; details: for Ae(0–last), cumulative amount excreted in urine / fe(0–last), fraction of dose excreted unchanged in urine: day 10; for Vd/F / half-life / CL renal: human, po; for Vd/F / half-life: plasma; for Ae(0–last), cumulative amount excreted in urine / fe(0–last), fraction of dose excreted unchanged in urine / CL renal: urine
Summary of the method: as §1

[10] = Stability of frozen plasma and urine pharmacokinetic samples; design: species or system human; details: stored frozen at − 50 to − 90 °C
[11] = Chinese, 5 mg oral once daily, day 10, n = 5, urine
[12] = 2.5 mg once daily for 10 days, n = 6
[13] = 5 mg once daily for 10 days, n = 6
[14] = 10 mg once daily for 10 days, n = 6
[15] = total mitiperstat 2.5, 5 or 10 mg, n = 18
[16] = Japanese, 2.5 mg oral once daily, n = 6
[17] = Japanese, 5 mg oral once daily, n = 5
[18] = Japanese, 10 mg oral once daily, n = 3

Compound: C[C@@H](N)c1cc(Cl)ccc1Cn1c(=S)[nH]c(=O)c2[nH]ccc21 [Mitiperstat]
- Ae(0–last), cumulative amount excreted in urine [1, 11]: 2.48 (0.53) mg
- fe(0–last), fraction of dose excreted unchanged in urine [1, 11]: 49.59 (10.62) %
- Vd/F ([1]; human, plasma, po, 5 mg): 1960 L
- half-life ([1]; human, plasma, po, 5 mg): 55.4 h
- CL renal ([1]; human, urine, po, 5 mg): 200 mL/min
- laboratory results, vital signs or electrocardiograms ([2]; Japanese and Chinese, 2.5–10 mg once daily for 10 days): No clinically significant trends or shifts from baseline
- time to resolution of rash ([2]; all cases of rash): ≤ 1 month
- day of rash occurrence ([2]; the other four participants who experienced rash): 9 days
- adverse events of rash of moderate intensity (maculopapular rash, CTCAE grade 2) ([2]; three Japanese 10 mg, one Chinese 5 mg): Four
- dose proportionality of AUC and Cmax ([3]; MAD study 5–45 mg, last day of dosing): approximately proportional to dose
- time to Cmax ([3]; healthy participants): approximately 1 h
- mean CL/F on the last study day ([3]; 5 mg): 22.8 L/h
- mean CL/F on the last study day ([3]; 10 mg): 20.6 L/h
- dose proportionality of exposure (average AUC) [4]: increased proportionally with mitiperstat dose
- share of drug-related exposure in plasma [5]: approximately 7%
- Any AE [6]: 2 (33.3) n (%)
- Any AE leading to discontinuation [6]: 1 (16.7) n (%)
- Any SAE [6]: 0 (0.0) n (%)
- Any possibly related AE [6]: 2 (33.3) n (%)
- Death [6]: 0 (0.0) n (%)
- Maculopapular rash [6]: 1 (16.7) n (%)
- Any AE [7, 12]: 1 (16.7) n (%)
- Any AE leading to discontinuation [7, 12]: 0 (0.0) n (%)
- Any SAE [7, 12]: 0 (0.0) n (%)
- Any possibly related AE [7, 12]: 0 (0.0) n (%)
- Death [7, 12]: 0 (0.0) n (%)
- Maculopapular rash [7, 12]: 0 (0.0) n (%)
- Any AE [7, 13]: 2 (33.3) n (%)
- Any AE leading to discontinuation [7, 13]: 1 (16.7) n (%)
- Any SAE [7, 13]: 0 (0.0) n (%)
- Any possibly related AE [7, 13]: 1 (16.7) n (%)
- Death [7, 13]: 0 (0.0) n (%)
- Maculopapular rash [7, 13]: 1 (16.7) n (%)
- Any AE [7, 14]: 4 (66.7) n (%)
- Any AE leading to discontinuation [7, 14]: 3 (50.0) n (%)
- Any SAE [7, 14]: 0 (0.0) n (%)
- Any possibly related AE [7, 14]: 3 (50.0) n (%)
- Death [7, 14]: 0 (0.0) n (%)
- Maculopapular rash [7, 14]: 3 (50.0) n (%)
- Any AE [7, 15]: 7 (38.9) n (%)
- Any AE leading to discontinuation [7, 15]: 4 (22.2) n (%)
- Any SAE [7, 15]: 0 (0.0) n (%)
- Any possibly related AE [7, 15]: 4 (22.2) n (%)
- Death [7, 15]: 0 (0.0) n (%)
- Maculopapular rash [7, 15]: 4 (22.2) n (%)
- day of rash occurrence ([7]; Participant receiving 5 mg): 4 days
- mean CL/F on the last study day ([8]; Japanese and Chinese cohorts receiving 5 mg): 25.3 L/h
- time to steady state ([8]; Japanese and Chinese, once-daily oral dosing): ≤ 10 days
- time to steady state by visual interpretation ([8]; Japanese and Chinese, trough concentrations): approximately 7 days
- renal clearance as share of apparent total clearance ([8]; both Japanese and Chinese participants): approximately 50%
- median time to Cmax ([8]; day 10, Japanese and Chinese, range of group medians): 1.02 to 2.00 h
- half-life ([8]; human, plasma, po): 50.2 to 57.8 h
- Ae(0–last), cumulative amount excreted in urine [9, 16]: 1.20 (0.29) mg
- fe(0–last), fraction of dose excreted unchanged in urine [9, 16]: 47.94 (11.55) %
- Ae(0–last), cumulative amount excreted in urine [9, 17]: 2.56 (0.72) mg
- fe(0–last), fraction of dose excreted unchanged in urine [9, 17]: 51.14 (14.31) %
- Ae(0–last), cumulative amount excreted in urine [9, 18]: 6.29 (1.77) mg
- fe(0–last), fraction of dose excreted unchanged in urine [9, 18]: 62.94 (17.71) %
- dose proportionality of exposure (AUC, Ctrough and Cmax) ([9]; Japanese, 2.5–10 mg range): dose proportional; also recorded: increased proportionally with dose
- Vd/F ([9]; 2.5 mg): 2300 L
- half-life ([9]; 2.5 mg): 50.2 h
- Vd/F ([9]; 5 mg): 2170 L
- half-life ([9]; 5 mg): 57.8 h
- Vd/F ([9]; 10 mg): 2250 L
- half-life ([9]; 10 mg): 56.4 h
- CL renal ([9]; 2.5 mg): 248 mL/min
- CL renal ([9]; 5 mg): 215 mL/min
- CL renal ([9]; 10 mg): 282 mL/min
- known stability period of study samples ([10]; plasma): 438 days
- known stability period of study samples ([10]; urine): 439 days
